An excerpt weighted towards active compounds, which were near 4% of everything screened.
CHOP UPR activ: apoptotic UPR (CHOP) activation; actives 0.34% (n = 330,000); activation, % at 10 µM; CHO-CHOP luciferase reporter, luminescence; percent of tunicamycin response over DMSO baseline;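 active = at 10 µM dose, activation of 40% or more, normalized to positive control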
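measured by = luciferase luminescence | assay system = CHO-CHOP cells, stable luciferase reporter of PERK-eIF2a-CHOP signalling | amount = 500 reporter cells seeded per well | timing = 6 h compound exposure at 37 °C after overnight seeding | controls = positive tunicamycin 10 µg/mL, negative DMSO alone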
XBP1 UPR activ: adaptive UPR (XBP1) activation | CHO-XBP1 luciferase reporter, IRE1-XBP1 UPR activation, luminescence; percent of tunicamycin response, DMSO as zero | AID 463104 | activation, % at 20 µM | actives 0.33% (n = 330,000);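 active = versus positive control, 20 µM dose yields 30% or more activation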
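assay system = CHO-XBP1 luciferase reporter cells | amount = 1000 cells/well | buffer or medium = F12 plus 10% FBS | compound dosing = single point, 20 µM final compound, 1% DMSO | incubation = 16-18 h cell attachment at 37 °C, then 6 h compound exposure | detection = Steady-Glo luminescence read | controls = tunicamycin 10 µg/mL and vehicle-only wells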
ABHD5 PLIN5 PPI: ABHD5-PLIN5 protein interaction inhibition. Q00G26+Q8WTS1. Split G. princeps luciferase complementation, luminescence, 4 h. inhibition, % at 4 µM. actives 0.78% (n = 360,000);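 active = inhibition above the mean inhibition across every tested compound plus 3 SD, cut at about 22% in these data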
Exocytosis inh: blocks lytic granule exocytosis. inhibition, % at 10 µM. TALL-104 LAMP-1 surface exposure, flow cytometry; cells stimulated with thapsigargin and PMA. AID 651702. actives 0.66% (n = 360,000);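 active = inhibition above about 55%, limit read from the data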
Mdm2 MdmX PPI: inhibitors of human Mdm2/MdmX interaction | O15151+Q00987 | SaOS-2 split-luciferase Mdm2/MdmX complementation, luminescence | inhibition, % at 8 µM | actives 3% (n = 330,000) | AID 485346;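 active = inhibition of at least 50% at 8 µM in the primary screen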
Mdm2 MdmX conf: confirmation of human Mdm2/MdmX interaction inhibitors; shares compounds with Mdm2 MdmX PPI; Mdm2-MdmX binding, luminescent assay; inhibition, % at 8 µM; actives 55% (n = 10,000); AID 489028; in the data active = inhibition above about 40%
Full FLuc ctr: inhibits full-length luciferase, flagging false Mdm2/MdmX hits | shares compounds with Mdm2 MdmX PPI | SaOS-2 full-length luciferase counterscreen, luminescence | inhibition, % at 8 µM | actives 77% (n = 6,200) | AID 504607;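 active = mean inhibition at 8 µM reaching about 37%, which flags the compound as non-specific, limit read from the data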;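 note: p53-null SaOS-2 cells with luciferase driven by a doxycycline-inducible promoter; compound on cells about two nights before reading with doxycycline added after day one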
Of the large screens only hits and unclear results are named; the others gave an inactive call (follow-up assays come after a bar, where shown).

CC(C)CCNC(=O)COc1cccc2c1OC(C)(C)C2	none
CCc1ccccc1N1CC23C=CC(O2)C(C(=O)OCC(C)C)C3C1=O (configuration not stated)	none
CC(C)CCNCC(O)CON=C1c2ccccc2-c2ccccc21 (configuration not stated)	Mdm2 MdmX PPI 95 | Mdm2 MdmX conf 41 | Full FLuc ctr 69
CSCC(=O)NCC1(N(C)Cc2ccccc2)Cc2ccccc2C1	none
CCc1cc2cc(C)ccc2nc1SCC(=O)NNC(=O)c1ccco1	none
COc1ccc(OC)c(NC(=O)c2cc(OC(C)=O)cc(C(=O)Nc3cc(OC)ccc3OC)c2)c1	Mdm2 MdmX PPI 56.3 | Mdm2 MdmX conf inactive
CCCN1CCN(CCCNC(=O)c2ccc(CS(=O)c3ccccc3C)o2)CC1 (configuration not stated)	none
COc1ccc(OC)c(-c2csc(NC(=O)c3ccc(OCC4CCCO4)cc3)n2)c1 (configuration not stated)	none
NCCCn1c(C(=O)c2ccc(Cl)cc2)c2ccc(C(F)(F)F)cc2[n+]1[O-]	none
COC(=O)C1=C(C)N(Cc2ccccc2)C(=NCc2cccc(Cl)c2)N[C@H]1c1ccccc1	Mdm2 MdmX PPI 88.7 | Mdm2 MdmX conf inactive
O=C(CN(Cc1ccccc1)S(=O)(=O)c1ccc(F)cc1)NCc1ccncc1	none
Cn1c(=O)[nH]c(=O)c2c1nc(N/N=C/c1ccncc1)n2Cc1ccc(Cl)cc1	Mdm2 MdmX PPI 67 | Mdm2 MdmX conf inactive
O=C(Nc1ccc(N2CCCCC2)c(Cl)c1)c1cccnc1	Mdm2 MdmX PPI 66.5 | Mdm2 MdmX conf 46.4 | Full FLuc ctr 49.6
COc1ccc(NC(=O)Nc2ccc3c(c2)C(=O)N([C@H](C)CO)C[C@H](C)[C@@H](CN(C)S(=O)(=O)c2ccc(OC)cc2)O3)cc1	none
Cc1ccc(C)c(CN2CCC(CNC(=O)Nc3cccc(Cl)c3C)CC2)c1	none
COc1cc([N+](=O)[O-])cc(/C=N/NC(=O)c2cc(-c3ccccc3)nc3ccccc23)c1O	none
O=C(COC(=O)/C=C/c1ccc(Cl)cc1)Nc1ccccc1-c1ccccc1	none (no result: CHOP UPR activ, XBP1 UPR activ, Mdm2 MdmX PPI)
CN1CCN(Cc2cc(=O)oc3cc4c(cc23)CCC4)CC1	none
CC(C)(C)NC(=O)CSc1nncn1NCc1c(Cl)cccc1Cl	none
CCOC(=O)/C=c1\s/c(=C\c2ccc(C#N)cc2)c(=O)n1CC(=O)NCc1ccco1	none
C[C@H](CO)N1C[C@H](C)[C@@H](CN(C)C(=O)Nc2ccc(C(F)(F)F)cc2)Oc2ccc(NC(=O)Nc3ccc(C(F)(F)F)cc3)cc2C1=O	Mdm2 MdmX PPI 65 | Mdm2 MdmX conf inactive
O=C(NC(=S)Nc1nc(-c2ccc([N+](=O)[O-])cc2)cs1)c1ccco1	Mdm2 MdmX PPI 55 | Mdm2 MdmX conf inactive
COc1cccc2sc3cc(NCc4ccc(C)o4)ccc3c(=O)c12	none
COc1cccc(C(=O)N/N=C(\C)c2ccc(NC(=O)Cc3ccccc3)cc2)c1OC	none
C#CCOCCOCCOCCNc1nc(N2CCN(C(=O)CCCCCCCCCCNC(=O)[C@H](CCCCN)n3cc(C)nn3)CC2)nc(N2CCN(C(=O)CCCCCCCCCCNC(=O)[C@H](CCCN=C(N)N)n3cc(C[C@@H](C)CC)nn3)CC2)n1	none (no result: ABHD5 PLIN5 PPI, Exocytosis inh)
Cc1ccc(NC(=O)Cn2nnc(C(=O)NCCc3ccccc3)c2N)cc1Cl	Mdm2 MdmX PPI 53 | Mdm2 MdmX conf 47 | Full FLuc ctr inactive
COc1ccc(C[C@H]2CN3C(=NC[C@@H]3Cc3ccccc3)N2CCNC(=O)CCC2CCCCC2)cc1	Mdm2 MdmX PPI 88.3 | Mdm2 MdmX conf inactive | Full FLuc ctr 53.7
C/C(=N\NC(=O)c1ccccc1O)C1CC1	Mdm2 MdmX PPI 52 | Mdm2 MdmX conf inactive
CCOC(=O)C(=CNc1ccccc1C)C(=O)OCC	none
CN(Cc1ccccc1)c1ncnc2ccc(Br)cc12	Mdm2 MdmX PPI 57 | Mdm2 MdmX conf 49 | Full FLuc ctr 39
CCc1nnc(NS(=O)(=O)c2ccc(N/C=C/C(=O)c3ccc(C)cc3)cc2)s1	none
CCOc1cccc2sc(N(CCN(C)C)C(=O)/C=C/c3cccs3)nc12	Mdm2 MdmX PPI 65.5 | Mdm2 MdmX conf inactive
COc1ccc(-n2ccnc2SCC(=O)NC2CCCC2)c(OC)c1	none
Cc1nc(N2CCCCC2)sc1C(=O)c1ccc(Cl)c([N+](=O)[O-])c1	Mdm2 MdmX PPI 69 (no result: ABHD5 PLIN5 PPI, Exocytosis inh) | Mdm2 MdmX conf inactive
COc1cc(OC)c(NC(=O)C(=O)CC(=O)c2ccc(C)cc2C)cc1Cl	Mdm2 MdmX PPI 51 | Mdm2 MdmX conf inactive | Full FLuc ctr 81
O=C(CCN1C(=O)/C(=C/c2ccccc2Cl)SC1=S)N1CCCC1	Mdm2 MdmX PPI 62 | Mdm2 MdmX conf inactive
Cc1cccc(NC(=O)CSc2nc3c(oc4ccccc43)c(=O)n2-c2ccccc2)c1	none
Cc1nn(-c2ccccc2)c(N2CCCC2)c1/C=N/NC(=O)c1cc(-c2cccnc2)nc2ccccc12	Mdm2 MdmX PPI 56.3 | Mdm2 MdmX conf inactive
Cc1cc(-c2onc(C)c2C(=O)N/N=C/c2ccccc2)no1	none
C=CCNC(=S)N/N=C/c1cn(-c2ccccc2)nc1-c1ccc(OC)cc1	Mdm2 MdmX PPI 51 | Mdm2 MdmX conf inactive
CC(C)(C)NC(=O)C[C@H]1C[C@H](C(=O)N2CCOCC2)[C@@]2(CCC3CCCC3)c3[nH]c4cc(-c5ccco5)ccc4c3CCN2C1=O	ABHD5 PLIN5 PPI 31.9, Mdm2 MdmX PPI 73.1 | Mdm2 MdmX conf inactive
O=S1(=O)CC(N2CCN(CC3CC3)CC2)CN1C1CCCCC1 (configuration not stated)	none (no result: CHOP UPR activ, XBP1 UPR activ, Mdm2 MdmX PPI)
COc1ccc(Nc2cc(C)nc3ccccc23)cc1	none
O=C(C[C@H]1C[C@H](C(=O)N2CCOCC2)[C@@]2(CCC3CCCC3)c3[nH]c4cc(-c5ccco5)ccc4c3CCN2C1=O)NCC12CC3CC(CC(C3)C1)C2	Mdm2 MdmX PPI 54.5 | Mdm2 MdmX conf inactive
CCOc1ccccc1NC(=O)NC1Cc2ccccc2C1	none
N/C(=N\OC(=O)N1CCOCC1)c1ccc(Cl)cc1	Mdm2 MdmX PPI 92 | Mdm2 MdmX conf 61 | Full FLuc ctr 148
CC(/C=N/NC(=O)c1cc(-c2ccc(Cl)cc2)nc2ccccc12)=C\c1ccco1	Mdm2 MdmX PPI 66 | Mdm2 MdmX conf inactive
CCOc1ccc(-c2cc(C(=O)Nc3ccc4c(c3)OCCO4)c3ccccc3n2)cc1	Mdm2 MdmX PPI 50.5 | Mdm2 MdmX conf 40.4 | Full FLuc ctr 97.4
CCc1ccc(S(=O)(=O)Nc2cc3c(cc2C)n(C)c(=O)n3C)cc1	Mdm2 MdmX PPI 58 | Mdm2 MdmX conf 55 | Full FLuc ctr 60
O=C(NCC1CCCO1)c1cc2c([nH]c3ccccc32)c(-c2cccc(Cl)c2)n1 (configuration not stated)	Mdm2 MdmX PPI 87.0 | Mdm2 MdmX conf 45.6 | Full FLuc ctr 60.3
COc1ccc(S(=O)(=O)Nc2cccc3ccc(O)cc23)cc1	Mdm2 MdmX PPI 60 | Mdm2 MdmX conf 57 | Full FLuc ctr 52
Cc1ccc(Nc2c(-c3ccccn3)nc3cccc(C)n23)cc1	Mdm2 MdmX PPI 87 | Mdm2 MdmX conf 91 | Full FLuc ctr inactive
CC(=O)c1cccc(NC(=O)CCc2nnc3ccc(N4CCN(C)CC4)nn23)c1	none
COc1cccc(NC(=O)CN(C)C(=O)CCN2C(=O)C3CC=CCC3C2=O)c1 (configuration not stated)	none
